Assay [1] has as its target T1, Muscarinic acetylcholine receptor M1 (Homo sapiens, UniProt P11229).
T1 sequence (P11229 whole entry): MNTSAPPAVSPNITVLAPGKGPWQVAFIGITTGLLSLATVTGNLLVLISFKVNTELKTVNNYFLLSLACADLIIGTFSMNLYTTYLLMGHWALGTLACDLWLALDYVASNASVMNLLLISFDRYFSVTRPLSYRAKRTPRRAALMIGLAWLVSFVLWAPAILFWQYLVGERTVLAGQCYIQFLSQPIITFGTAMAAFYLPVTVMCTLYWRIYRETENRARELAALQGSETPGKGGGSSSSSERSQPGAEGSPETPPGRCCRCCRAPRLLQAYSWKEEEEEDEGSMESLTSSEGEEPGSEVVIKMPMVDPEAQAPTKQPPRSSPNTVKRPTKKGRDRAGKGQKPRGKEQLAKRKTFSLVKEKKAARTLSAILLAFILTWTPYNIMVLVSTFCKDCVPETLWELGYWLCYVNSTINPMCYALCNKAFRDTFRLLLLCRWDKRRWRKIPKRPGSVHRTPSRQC
Description: Displacement of [3H]NMS from human cloned muscarinic M1 receptor expressed in CHO cells by scintillation counting. Format: cell-based.

In assay [2] the target is T2, Muscarinic acetylcholine receptor M2 (Homo sapiens, UniProt P08172).
T2 sequence (P08172 whole entry): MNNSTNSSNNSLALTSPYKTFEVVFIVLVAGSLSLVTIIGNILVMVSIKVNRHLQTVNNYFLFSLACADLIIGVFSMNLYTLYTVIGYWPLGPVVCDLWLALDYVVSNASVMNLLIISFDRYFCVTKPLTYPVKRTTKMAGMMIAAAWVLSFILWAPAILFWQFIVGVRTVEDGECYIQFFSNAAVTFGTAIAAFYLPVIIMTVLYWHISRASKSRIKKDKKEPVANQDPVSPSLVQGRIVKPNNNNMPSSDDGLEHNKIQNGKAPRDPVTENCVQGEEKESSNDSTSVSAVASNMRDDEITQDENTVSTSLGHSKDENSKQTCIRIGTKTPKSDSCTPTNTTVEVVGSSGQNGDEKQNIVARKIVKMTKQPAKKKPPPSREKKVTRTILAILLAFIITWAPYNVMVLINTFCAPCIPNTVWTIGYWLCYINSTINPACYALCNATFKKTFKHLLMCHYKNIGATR
Put plainly: Displacement of [3H]NMS from human cloned muscarinic M2 receptor expressed in CHO cells by scintillation counting. Format: cell-based. In outline: (§1)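 Equilibrium radioligand binding in CHO cells expressing the human muscarinic subtype, following the authors' earlier protocol.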

The target in assay [3] is Muscarinic acetylcholine receptor M3 (Homo sapiens, UniProt P20309). Description: Displacement of [3H]NMS from human cloned muscarinic M3 receptor expressed in CHO cells by scintillation counting. Format: cell-based.
Sequence of Muscarinic acetylcholine receptor M3 (P20309 whole entry): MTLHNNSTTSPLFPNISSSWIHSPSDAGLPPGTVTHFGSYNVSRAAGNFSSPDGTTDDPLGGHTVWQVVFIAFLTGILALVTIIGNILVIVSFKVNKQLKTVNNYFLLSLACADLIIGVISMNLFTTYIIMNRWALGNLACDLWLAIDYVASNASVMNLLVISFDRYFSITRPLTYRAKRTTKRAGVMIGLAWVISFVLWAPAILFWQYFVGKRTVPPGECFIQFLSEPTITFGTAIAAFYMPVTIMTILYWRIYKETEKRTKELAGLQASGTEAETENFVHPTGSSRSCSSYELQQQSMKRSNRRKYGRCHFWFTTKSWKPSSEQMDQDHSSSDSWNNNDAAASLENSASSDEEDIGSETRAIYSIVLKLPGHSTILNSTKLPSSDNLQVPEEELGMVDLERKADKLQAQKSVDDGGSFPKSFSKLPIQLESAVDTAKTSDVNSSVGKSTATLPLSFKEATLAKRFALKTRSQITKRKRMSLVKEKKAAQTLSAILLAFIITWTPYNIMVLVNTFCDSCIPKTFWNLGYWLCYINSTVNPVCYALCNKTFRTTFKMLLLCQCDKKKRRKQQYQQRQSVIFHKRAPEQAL
In assay [4] the target is T3, Muscarinic acetylcholine receptor M4 (Homo sapiens, UniProt P08173).
T3 sequence (P08173 whole entry): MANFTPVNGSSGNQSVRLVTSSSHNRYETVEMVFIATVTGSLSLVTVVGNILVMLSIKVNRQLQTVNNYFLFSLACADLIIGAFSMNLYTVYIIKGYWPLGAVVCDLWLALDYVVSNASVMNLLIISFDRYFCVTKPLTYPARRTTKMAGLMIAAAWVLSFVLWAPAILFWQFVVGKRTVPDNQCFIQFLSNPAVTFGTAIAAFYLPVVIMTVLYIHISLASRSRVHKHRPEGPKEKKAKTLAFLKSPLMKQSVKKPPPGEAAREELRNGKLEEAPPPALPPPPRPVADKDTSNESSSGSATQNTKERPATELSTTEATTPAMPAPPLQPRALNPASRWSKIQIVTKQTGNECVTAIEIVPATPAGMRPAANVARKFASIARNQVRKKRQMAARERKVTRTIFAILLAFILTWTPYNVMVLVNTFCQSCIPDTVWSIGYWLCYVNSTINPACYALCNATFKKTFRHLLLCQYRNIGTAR
Put plainly: Displacement of [3H]NMS from human cloned muscarinic M4 receptor expressed in CHO cells by scintillation counting. Type of assay: cell-based.

Assay [5] has as its target T4, Muscarinic acetylcholine receptor M5 (Homo sapiens, UniProt P08912).
T4 sequence (P08912 whole entry): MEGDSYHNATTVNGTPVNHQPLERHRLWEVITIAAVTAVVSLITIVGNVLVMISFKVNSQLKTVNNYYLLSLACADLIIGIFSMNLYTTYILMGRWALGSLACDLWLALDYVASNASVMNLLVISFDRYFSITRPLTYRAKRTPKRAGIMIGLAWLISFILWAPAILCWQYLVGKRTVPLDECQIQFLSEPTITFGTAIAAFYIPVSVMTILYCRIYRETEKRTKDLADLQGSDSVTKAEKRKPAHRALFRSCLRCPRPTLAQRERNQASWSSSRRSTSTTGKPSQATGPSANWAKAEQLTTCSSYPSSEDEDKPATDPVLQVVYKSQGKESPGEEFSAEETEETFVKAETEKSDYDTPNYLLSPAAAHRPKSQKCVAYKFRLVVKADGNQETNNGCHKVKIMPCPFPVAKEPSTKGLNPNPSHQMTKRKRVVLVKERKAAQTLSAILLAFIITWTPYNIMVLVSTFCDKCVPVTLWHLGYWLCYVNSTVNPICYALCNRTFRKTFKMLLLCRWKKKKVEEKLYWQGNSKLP
Put plainly: Displacement of [3H]NMS from human cloned muscarinic M5 receptor expressed in CHO cells by scintillation counting. Format: cell-based. In outline: as §1

Assay [6] concerns the target T5, Muscarinic receptor 2 (Cavia porcellus) (UniProt Q8VH27).
T5 sequence (whole entry): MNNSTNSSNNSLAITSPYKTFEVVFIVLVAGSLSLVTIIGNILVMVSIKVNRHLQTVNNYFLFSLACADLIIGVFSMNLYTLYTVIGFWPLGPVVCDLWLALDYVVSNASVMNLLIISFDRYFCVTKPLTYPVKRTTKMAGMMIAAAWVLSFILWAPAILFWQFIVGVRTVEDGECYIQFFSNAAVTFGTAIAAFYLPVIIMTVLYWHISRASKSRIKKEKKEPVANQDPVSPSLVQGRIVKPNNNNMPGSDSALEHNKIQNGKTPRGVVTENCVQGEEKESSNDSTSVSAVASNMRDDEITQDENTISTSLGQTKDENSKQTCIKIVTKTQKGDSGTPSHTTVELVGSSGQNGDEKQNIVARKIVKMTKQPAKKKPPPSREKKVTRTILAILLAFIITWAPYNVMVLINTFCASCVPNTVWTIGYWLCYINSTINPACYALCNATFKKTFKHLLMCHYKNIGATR
Put plainly: Antagonist activity at muscarinic M2 receptor in guinea pig left atrium assessed as effect on electrically-stimulated inotropic activity after 60 mins. Type of assay: functional, tissue-based. The following applies: Cardiac atrium.

For assay [7], the target named is T6, Muscarinic receptor 4 (Cavia porcellus) (UniProt Q8VH25).
T6 sequence (whole entry): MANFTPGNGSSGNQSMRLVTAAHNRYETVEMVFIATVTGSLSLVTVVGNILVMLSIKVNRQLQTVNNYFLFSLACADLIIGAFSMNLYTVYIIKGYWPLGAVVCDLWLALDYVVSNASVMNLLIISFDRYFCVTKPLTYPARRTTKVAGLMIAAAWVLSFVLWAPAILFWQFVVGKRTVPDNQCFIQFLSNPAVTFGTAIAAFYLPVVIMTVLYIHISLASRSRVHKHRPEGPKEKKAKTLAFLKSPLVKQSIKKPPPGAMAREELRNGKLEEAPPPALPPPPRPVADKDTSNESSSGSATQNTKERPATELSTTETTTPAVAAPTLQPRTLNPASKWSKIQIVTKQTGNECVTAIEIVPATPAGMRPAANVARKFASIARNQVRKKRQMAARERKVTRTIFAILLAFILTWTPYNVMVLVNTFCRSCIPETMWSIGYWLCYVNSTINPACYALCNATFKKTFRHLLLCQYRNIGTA
Description: Antagonist activity at muscarinic M4 receptor in guinea pig lung strips assessed as effect on isotonic contraction after 60 mins. Type of assay: functional.

Assay [8] addresses Muscarinic acetylcholine receptor M3 (Cavia porcellus) (UniProt Q8VH26). Put plainly: Antagonist activity at muscarinic M3 receptor in guinea pig ileum assessed as effect on isotonic tension after 60 mins. Type of assay: functional, tissue-based.
Assay [9] in a line: Antagonist activity at muscarinic M1 receptor in New Zealand rabbit vas deferens assessed as effect on electrically-stimulated muscle contraction after 60 mins. Format: functional, Oryctolagus cuniculus.

Sequence of Muscarinic acetylcholine receptor M3 (Cavia porcellus) (Q8VH26 1-587): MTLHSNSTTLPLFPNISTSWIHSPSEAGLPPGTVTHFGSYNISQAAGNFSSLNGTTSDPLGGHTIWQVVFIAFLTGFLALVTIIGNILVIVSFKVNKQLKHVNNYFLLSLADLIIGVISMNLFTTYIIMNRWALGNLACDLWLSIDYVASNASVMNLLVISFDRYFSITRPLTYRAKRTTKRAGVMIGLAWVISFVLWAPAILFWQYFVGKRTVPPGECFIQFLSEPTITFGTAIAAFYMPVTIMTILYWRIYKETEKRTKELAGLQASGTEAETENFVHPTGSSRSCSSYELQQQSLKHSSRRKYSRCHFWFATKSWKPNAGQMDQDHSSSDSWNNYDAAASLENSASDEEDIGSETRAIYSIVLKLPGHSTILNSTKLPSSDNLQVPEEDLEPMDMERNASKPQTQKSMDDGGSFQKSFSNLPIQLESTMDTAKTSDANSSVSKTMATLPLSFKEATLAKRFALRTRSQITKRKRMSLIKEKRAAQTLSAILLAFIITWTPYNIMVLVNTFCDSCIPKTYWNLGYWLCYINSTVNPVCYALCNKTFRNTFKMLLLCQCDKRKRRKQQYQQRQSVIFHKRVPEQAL

For `C[N+]1(C)CCC[C@@H]1c1ccc([C@@](O)(c2ccccc2)C2CCCCC2)o1`, the Ki in [1] was 47.9 nM; in assay [2] it was 87.1 nM; in assay [3] it was 155 nM; in assay [4], 372 nM; in assay [5], 229 nM. The pKb in assay [6] was 6.85; in [7], 6.33; in assay [8] it was 6.95.

Turning to `CN1CCCC1c1ccc(C(c2ccccc2)C2CCCCC2)o1` (mixture of isomers), the Ki is 13.5 nM in assay [1]; 141 nM in assay [2]; 33.9 nM in assay [3]; 77.6 nM in assay [4]; 55 nM in assay [5]. The pKb is 5.36 in assay [6], under 5 in assay [7] and 7.05 in assay [8].

In the case of `C[N+]1(C)CCCC1c1ccc(C(O)(c2ccccc2)c2ccccc2)o1` (racemic) [listing 1 of 2 here], the pKb in assay [6] is 7.08; in assay [7], 6.2; in assay [8] it was 7.6.

Take `CN1CCC[C@H]1c1ccc([C@](O)(c2ccccc2)C2CCCCC2)o1`: the Ki was 22.9 nM in [1]; 60.3 nM in [2]; 23.4 nM in [3]; 55 nM in [4]; 27.5 nM in [5]. The pKb turned out to be 6.65 in [6], 5.84 in assay [7] and 7.66 in assay [8].

In the case of `C[N+]1(C)CCCC1c1ccc(C(O)(c2ccccc2)c2ccccc2)o1` (racemic) [listing 2 of 2 here], the Ki was 23.4 nM in assay [1]; 31.6 nM in assay [2]; 36.3 nM in [3]; 64.6 nM in [4]; 37.2 nM in assay [5].

In the case of `C[N+]1(C)CCC[C@H]1c1ccc([C@](O)(c2ccccc2)C2CCCCC2)o1`, the Ki in [1] is 9.12 nM; in assay [2] it was 20 nM; in [3], 9.33 nM; in [4], 33.1 nM; in assay [5], 12 nM. The pKb in assay [6] is 7.32; in assay [7], 6.16; in assay [8], 7.95.

`C[N+]1(C)CCC[C@H]1c1ccc([C@@](O)(c2ccccc2)C2CCCCC2)o1`: the Ki in [1] is 331 nM; in assay [2] it was 759 nM; in [3], 513 nM; in assay [4], 2340 nM; in [5] it was 871 nM. Further, the pKb was 5.92 in [6], under 5 in assay [7] and 6.32 in [8].

On to `CN1CCCC1c1ccc(C(O)(c2ccccc2)C2CCCCC2)o1` (mixture of isomers), for which the inhibition constant Ki is 1.23 nM in [1]; 6.76 nM in [2]; 7.76 nM in assay [3]; 14.1 nM in [4]; 7.08 nM in [5]. The pKb in assay [6] was 6.98; in assay [7], under 5; in [8], 7.8.

Turning to `CN1CCC[C@H]1c1ccc([C@@](O)(c2ccccc2)C2CCCCC2)o1`, the Ki is 1230 nM in [1]; 3240 nM in assay [2]; 1660 nM in assay [3]; 3090 nM in assay [4]; 1550 nM in assay [5]. Besides, the figures for the pKb in [6], in [7] and in assay [8] were 5.95, under 5 and 6.41, respectively.

Take `CN1CCC[C@@H]1c1ccc([C@@](O)(c2ccccc2)C2CCCCC2)o1`: the Ki in assay [1] is 191 nM; in assay [2], 363 nM; in assay [3] it was 324 nM; in assay [4] it was 550 nM; in assay [5], 468 nM. The pKb was 6.23 in [6], under 5 in assay [7] and 6.77 in [8].

Consider `C[N+]1(C)CCCC1c1ccc(C(O)(c2ccccc2)C2CCCCC2)o1` (mixture of isomers), for which the Ki in assay [1] is 2.09 nM; in assay [2] it was 10.2 nM; in assay [3] it was 7.24 nM; in assay [4], 15.5 nM; in [5], 11.5 nM. In addition, the negative-log Kb (pKb) worked out at 7.88 in assay [6], 5.9 in [7] and 8.35 in assay [8].

For the molecule `C[N+]1(C)CCCC1c1ccc(C(c2ccccc2)c2ccccc2)o1.[I-]` (mixture of isomers), the pKb in assay [9] was found to be 7.91.

For the molecule `C[N+]1(C)CCCC1c1ccc(C(O)(c2ccccc2)c2ccccc2)o1.[I-]` (mixture of isomers), the pKb in assay [9] is on record as 8.46.

On to `C[N+]1(C)CCCC1c1ccc(C(c2ccccc2)C2CCCCC2)o1` (mixture of isomers), for which the Ki in assay [1] was 6.61 nM; in assay [2], 17.4 nM; in assay [3] it was 8.91 nM; in [4], 19.5 nM; in assay [5], 15.5 nM. Also, the pKb in assay [6] was determined as 6.21; in assay [7], 5.69; in assay [8], 7.88.

Consider `C[N+]1(C)CCCC1c1ccc(C(c2ccccc2)c2ccccc2)o1` (racemic) [listing 1 of 2 here], for which the pKb in assay [6] was 7.09; in assay [7], under 5; in [8], 7.59.

Consider `C[N+]1(C)CCCC1c1ccc(C(c2ccccc2)c2ccccc2)o1` (racemic) [listing 2 of 2 here], for which the Ki in [1] is 11.5 nM; in assay [2], 13.5 nM; in assay [3] it was 23.4 nM; in assay [4], 38 nM; in assay [5], 31.6 nM.

Values taken from ChEMBL document CHEMBL1156772, “Synthesis, affinity profile and functional activity of potent chiral muscarinic antagonists with a pyrrolidinylfuran structure” (J Med Chem, 2010).
